Here are results for 1 compound from ChEMBL document CHEMBL2086245, “Micelles catalyzed chemo- and regio-selective one pot and one step synthesis of 2,3,5,6-tetrakis(alkyl and arylsulfanyl)-1,4-benzoquinones and 2,5-diaminosubstituted-1,4-benzoquinones "In-Water" and their biological evaluation as antibacterial and antifungal agents” (Eur J Med Chem, 2012).

Values after ≈ are worked out from the molar mass of the structure shown. Where only a bound is given, the exact number is not on record here.

One series deals with Cryptococcus neoformans. Kind of series: Antifungal activity against Cryptococcus neoformans after 72 hrs by broth microdilution method. It is filed as functional. The method in brief: (§1)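 NCCLS broth microdilution in MOPS-buffered RPMI 1640, 96-well plates. Inoculum 1-5 × 10^3 cells/mL, moist chamber, 35 °C. Absorbance at 492 nm read at 48 h (C. albicans, C. parapsilosis), 72 h (C. neoformans, S. schenckii, A. fumigatus) or 96 h (T. mentagrophytes). MIC defined as 90% growth inhibition versus growth control.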

The next series has as its system Sporothrix schenckii. Kind of series: Antifungal activity against Sporothrix schenckii after 72 hrs by broth microdilution method. In kind it is functional. The method, boiled down: as §1
Series [1] relates to Trichophyton mentagrophytes. Description: Antifungal activity against Trichophyton mentagrophytes after 96 hrs by broth microdilution method. In kind it is functional. The method, boiled down:
as §1

Another series concerns Aspergillus fumigatus. Kind of series: Antifungal activity against Aspergillus fumigatus after 72 hrs by broth microdilution method. It is filed as functional. The method in brief:
as §1

Another series deals with Candida parapsilosis. Kind of series: Antifungal activity against Candida parapsilosis ATCC 22019 after 48 hrs by broth microdilution method. In kind it is functional. The conditions noted are these: Lodderomyces parapsilosis, ATCC 22019, 48 h. The method in brief:
as §1

Series [2] relates to L929. Description: Cytotoxicity against mouse L929 cells assessed as morphological changes at 0.39 to 1.56 ug/ml using Giemsa staining by phase contrast microscopy analysis. It is filed as cell-based. The method, boiled down: (§2)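 L929 fibroblasts in serum-free RPMI exposed to compound for 24 h. Wells fixed, Giemsa-stained 30 min at 37 °C, washed with PBS, air-dried. Morphology inspected by phase contrast microscopy against untreated control wells.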

In series [3] the test system is L929. Description: Cytotoxicity against mouse L929 cells assessed as morphological changes at 6.25 to 50 ug/ml using Giemsa staining by phase contrast microscopy analysis. In kind it is cell-based. The method in brief: as §2
Series [4] can be described thus: Cytotoxicity against mouse L929 cells assessed as cell viability at 6.25 to 50 ug/ml after 24 hrs by MTT assay. The conditions noted are these: read-out: Activity. It is filed as cell-based.
For another series, the system named is Escherichia coli. Description: Antibacterial activity against Escherichia coli ATCC 9637 after 24 hrs by broth microdilution method. In kind it is functional. The conditions noted are these: ATCC 9637, 24 h. The method in brief:
(§3)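 NCCLS broth microdilution in Mueller-Hinton broth, 96-well plates. Initial inoculum 1-5 × 10^3 cells/mL. Incubated in a moist chamber at 35 °C for 24 h, then absorbance read at 492 nm. MIC taken as the concentration giving 90% growth inhibition relative to the growth control.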

A further series relates to Pseudomonas aeruginosa. Description: Antibacterial activity against Pseudomonas aeruginosa ATCC BAA-427 after 24 hrs by broth microdilution method. In kind it is functional. The conditions noted are these: ATCC BAA-427, 24 h. The method, boiled down: as §3
The subject of another series is Staphylococcus aureus. Description: Antibacterial activity against Staphylococcus aureus ATCC 25923 after 24 hrs by broth microdilution method. It is filed as functional. The conditions noted are these: ATCC 25923, 24 h. The method in brief:
as §3

The test system of a further series is Klebsiella pneumoniae. Description: Antibacterial activity against Klebsiella pneumoniae ATCC 27736 after 24 hrs by broth microdilution method. The conditions noted are these: ATCC 27736, 24 h. It is filed as functional. The method in brief:
as §3

The next series relates to Candida albicans. Description: Antifungal activity against Candida albicans after 48 hrs by broth microdilution method. It is filed as functional. The method, boiled down: as §1

With `CN1CCN(C2=C(Cl)C(=O)C(N3CCN(C)CC3)=C(Cl)C2=O)CC1`, the MIC in the series on Cryptococcus neoformans was determined as 1.56 µg/mL (≈ 4.18 µM); against Sporothrix schenckii it was 1.56 µg/mL (≈ 4.18 µM); in series [1], 0.78 µg/mL (≈ 2.09 µM); in the series with Aspergillus fumigatus, 12.5 µg/mL (≈ 33.5 µM); against Candida parapsilosis, 6.25 µg/mL (≈ 16.7 µM); with Escherichia coli, 6.25 µg/mL (≈ 16.7 µM). Moreover, the minimal inhibitory concentration (MIC) in the series with Pseudomonas aeruginosa is greater than 50 µg/mL; against Staphylococcus aureus it was 6.25 µg/mL (≈ 16.7 µM); with Klebsiella pneumoniae it was 6.25 µg/mL (≈ 16.7 µM); against Candida albicans, 6.25 µg/mL (≈ 16.7 µM). The Activity entry was “Non-toxic” with L929 [2] and “Toxic” in the series with L929 [3]. Further, in [4], the viability at 24 h was greater than 90%.
